Measurements from ChEMBL document CHEMBL1152861, “Synthesis and serotonin receptor activity of the arylpiperazine alkyl/propoxy derivatives of new azatricycloundecanes” (Eur J Med Chem, 2009).
Activity calls are given as the source filed them. The rule behind the calls is not given here.

What was measured:
Mus musculus [1] = experiment: Neurotoxicity in Albino Swiss mouse administered intraperitoneally dose equivalent to 0.1 of LD50 after 30 mins measured for 1 min by chimney test; assay type: toxicity, organism-based; settings: in vivo, ip
How it was run: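 Male Albino Swiss mice (20-24 g), i.p. suspension in 1% Tween 80 at 0.1 mL/10 g body weight, with vehicle controls and 8 mice per group. Tested 30 min post-dose by having mice climb backwards up a plastic tube (3 cm inner diameter, 25 cm long). Failing three tasks within 60 s scored as motor impairment, reported as % of animals failing.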

[2] = biological target: 5-hydroxytryptamine receptor 2A (Homo sapiens, UniProt P28223); experiment: Displacement of [3H]ketanserin from 5HT2A receptor
[3] = biological target: T1, 5-hydroxytryptamine receptor 1A (Rattus norvegicus, UniProt P19327); experiment: Displacement of [3H]8-OH-DPAT from 5HT1A receptor in rat hippocampal membranes; assay type: cell membranes, Hippocampus, Membrane
T1 sequence (P19327 whole entry): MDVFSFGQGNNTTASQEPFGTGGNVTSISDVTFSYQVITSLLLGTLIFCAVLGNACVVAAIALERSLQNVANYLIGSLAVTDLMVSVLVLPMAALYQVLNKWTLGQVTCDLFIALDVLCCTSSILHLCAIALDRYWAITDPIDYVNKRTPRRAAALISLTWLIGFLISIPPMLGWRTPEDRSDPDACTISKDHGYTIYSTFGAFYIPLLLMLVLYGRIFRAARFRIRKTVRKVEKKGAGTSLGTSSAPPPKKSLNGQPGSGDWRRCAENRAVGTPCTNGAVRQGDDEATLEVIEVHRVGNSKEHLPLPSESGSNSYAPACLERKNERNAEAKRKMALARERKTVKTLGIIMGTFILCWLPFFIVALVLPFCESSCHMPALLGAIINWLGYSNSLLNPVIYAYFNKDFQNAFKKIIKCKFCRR

Mus musculus [4] = experiment: Anxiolytic activity in Albino Swiss mouse assessed as number of punished crossing administered intraperitoneally dose equivalent to 0.1 of LD50 after 30 mins measured for 1 min by four-plate test; assay type: functional, organism-based
How it was run: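 Male Albino Swiss mice (20-24 g), 8 per group, received ip compound in 1% Tween 80 (0.1 mL/10 g) at a dose equal to 0.1 of LD50; vehicle controls. Four-plate test 30 min later; punished crossings counted over 1 min.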

Mus musculus [5] = experiment: Effect on spontaneous locomotor activity in Albino Swiss mouse administered intraperitoneally dose equivalent to 0.1 of LD50 after 30 mins measured for 60 min by automatic photoresistor actometer
Mus musculus [6] = experiment: Antidepressive activity in Albino Swiss mouse assessed as total immobility time at 2.5 mg/kg, ip after 30 mins measured for 4 mins by forced swimming test; assay type: functional; settings: route intraperitoneal
How it was run: (§1)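 Forced swimming test in male Albino Swiss mice (20-24 g), 8 per group. Compounds given ip as suspensions in 1% Tween 80, 0.1 mL/10 g, at doses of 0.1-0.00635 of LD50, 30 min before test; imipramine 15 mg/kg ip as reference; controls got vehicle. Mice swam 6 min in a glass cylinder with 15 cm of 25 °C water; total immobility time scored; mean ± SEM.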

Mus musculus [7] = experiment: Antidepressive activity in Albino Swiss mouse assessed as total immobility time at 10 mg/kg, ip after 30 mins measured for 4 mins by forced swimming test; assay type: functional; settings: route intraperitoneal; how it was run: as §1
Mus musculus [8] = experiment: Antidepressive activity in Albino Swiss mouse assessed as total immobility time at 20 mg/kg, ip after 30 mins measured for 4 mins by forced swimming test; assay type: functional; settings: route intraperitoneal; how it was run: as §1
Mus musculus [9] = experiment: Antidepressive activity in Albino Swiss mouse assessed as total immobility time at 5 mg/kg, ip after 30 mins measured for 4 mins by forced swimming test; assay type: functional; settings: route intraperitoneal; how it was run: as §1
Mus musculus [10] = experiment: Antidepressive activity in Albino Swiss mouse assessed as total immobility time at 1.25 mg/kg, ip after 30 mins measured for 4 mins by forced swimming test; assay type: functional; settings: route intraperitoneal; how it was run: as §1
Mus musculus [11] = experiment: Antidepressive activity in Albino Swiss mouse assessed as total immobility time at 15 mg/kg, ip after 30 mins measured for 4 mins by forced swimming test; assay type: functional; settings: route intraperitoneal; how it was run: as §1
[12] = Selectivity ratio of Ki for 5HT2A receptor to Ki for rat 5HT1A receptor

Sequence of 5-hydroxytryptamine receptor 2A (P28223 whole entry): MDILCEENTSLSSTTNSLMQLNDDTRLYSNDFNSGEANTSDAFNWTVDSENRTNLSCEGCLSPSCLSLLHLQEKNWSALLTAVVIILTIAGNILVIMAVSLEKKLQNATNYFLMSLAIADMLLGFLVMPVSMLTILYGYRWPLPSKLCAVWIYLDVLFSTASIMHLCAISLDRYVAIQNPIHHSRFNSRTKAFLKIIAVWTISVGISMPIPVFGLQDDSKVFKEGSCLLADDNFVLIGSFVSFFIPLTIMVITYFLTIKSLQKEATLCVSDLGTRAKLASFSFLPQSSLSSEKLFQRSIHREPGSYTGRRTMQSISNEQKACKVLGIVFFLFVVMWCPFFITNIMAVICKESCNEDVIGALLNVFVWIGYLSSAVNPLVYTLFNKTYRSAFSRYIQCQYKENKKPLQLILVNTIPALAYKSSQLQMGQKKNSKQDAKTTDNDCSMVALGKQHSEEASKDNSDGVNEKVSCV

SMILES: COc1ccccc1N1CCN(CCCON2C(=O)C3C4C(C)=CC(OC(C)=O)(CC4C)C3C2=O)CC1 (configuration not stated)
- Activity (Mus musculus [1]): Not Active
- Ki [2]: 0.681 µM
- Ki [3]: 0.027 µM
- Activity (Mus musculus [4]): inactive
- Activity (Mus musculus [5]): inactive

SMILES: CC1CC2(C)CC(=O)C1C1C(=O)N(OCCCN3CCN(c4cccc(Cl)c4)CC3)C(=O)C12 (configuration not stated)
- Activity (Mus musculus [1]): Not Active
- Ki [2]: 0.11 µM
- Ki [3]: 0.092 µM
- Activity (Mus musculus [4]): inactive
- Activity (Mus musculus [5]): inactive

SMILES: COc1ccccc1N1CCN(CCCON2C(=O)C3C4C=CC(OC)(CC4)C3C2=O)CC1 (configuration not stated)
- Ki [2]: 1.39 µM
- Ki [3]: 0.031 µM

SMILES: COc1ccccc1N1CCN(CCCON2C(=O)C3C4C(=O)CC(C)(CC4C)C3C2=O)CC1 (configuration not stated)
- Activity (Mus musculus [1]): Not Active
- Time (Mus musculus [6]): 83.5 s
- Ki [2]: 0.637 µM
- Time (Mus musculus [7]): 31.2 s
- Time (Mus musculus [8]): 29.4 s
- Ki [3]: 0.124 µM
- Time (Mus musculus [9]): 63.5 s
- Time (Mus musculus [10]): 123.7 s
- Activity (Mus musculus [4]): inactive
- Activity (Mus musculus [5]): inactive

SMILES: CC(=O)OC12C=C(C)C(C(C)C1)C1C(=O)N(OCCCN3CCN(c4ccccn4)CC3)C(=O)C12 (configuration not stated)
- Ki [2]: 1.84 µM
- Ki [3]: 0.2 µM

SMILES: CCOC12CCC(C(=O)C1)C1C(=O)N(CCCCN3CCN(c4ccccc4OC)CC3)C(=O)C12 (configuration not stated)
- Ki [2]: 2.79 µM
- Ki [3]: 0.026 µM

SMILES: CC(=O)OC12C=C(C)C(C(C)C1)C1C(=O)N(OCCCN3CCN(c4cccc(Cl)c4)CC3)C(=O)C12 (configuration not stated)
- Activity (Mus musculus [1]): Not Active
- Ki [2]: 0.376 µM
- Ki [3]: 0.037 µM
- Activity (Mus musculus [4]): inactive
- Activity (Mus musculus [5]): inactive

SMILES: CC(=O)OC12C=C(C)C(C(C)C1)C1C(=O)N(CCCCN3CCN(c4ncccn4)CC3)C(=O)C12 (configuration not stated)
- Ki [2]: 6.02 µM
- Ki [3]: 0.8 µM

SMILES: CC1CC2(C)CC(=O)C1C1C(=O)N(OCCCN3CCN(c4ccccc4)CC3)C(=O)C12 (configuration not stated)
- Ki [2]: 0.3 µM
- Ki [3]: 0.616 µM

SMILES: CC(=O)OC12C=C(C)C(C(C)C1)C1C(=O)N(CCCCN3CCN(c4ccccc4)CC3)C(=O)C12 (configuration not stated)
- Activity (Mus musculus [1]): Not Active
- Ki [2]: 0.286 µM
- Ki [3]: 0.034 µM
- Activity (Mus musculus [4]): inactive
- Activity (Mus musculus [5]): inactive

SMILES: COc1ccccc1N1CCN(CCCN2C(=O)C3C4C(=O)CC(C)(CC4C)C3C2=O)CC1 (configuration not stated)
- Activity (Mus musculus [1]): Not Active
- Ki [2]: 0.429 µM
- Ki [3]: 0.044 µM
- Activity (Mus musculus [4]): inactive
- Activity (Mus musculus [5]): inactive

SMILES: CC1CC2(C)CC(=O)C1C1C(=O)N(OCCCN3CCN(c4ccccc4F)CC3)C(=O)C12 (configuration not stated)
- Ki [2]: 0.91 µM
- Ki [3]: 0.331 µM

SMILES: COc1ccccc1N1CCN(CCCCN2C(=O)C3C4C(=O)CC(C)(CC4C)C3C2=O)CC1 (configuration not stated)
- Activity (Mus musculus [1]): Not Active
- Ki [2]: 0.522 µM
- Ki [3]: 0.025 µM
- Activity (Mus musculus [4]): inactive
- Activity (Mus musculus [5]): inactive

SMILES: CC(=O)OC12C=C(C)C(C(C)C1)C1C(=O)N(CCCCN3CCN(c4ccc(F)cc4)CC3)C(=O)C12 (configuration not stated)
- Ki [2]: 0.17 µM
- Ki [3]: 0.286 µM

SMILES: CC1CC2(C)CC(=O)C1C1C(=O)N(CCCCN3CCN(c4ccccn4)CC3)C(=O)C12 (configuration not stated)
- Ki [2]: 0.577 µM
- Ki [3]: 0.202 µM

SMILES: CC(=O)OC12C=C(C)C(C(C)C1)C1C(=O)N(CCCCN3CCN(Cc4ccccc4)CC3)C(=O)C12 (configuration not stated)
- Ki [2]: 9.72 µM
- Ki [3]: 1.42 µM

SMILES: CC(=O)OC12C=C(C)C(C(C)C1)C1C(=O)N(CCCN3CCN(c4ccccc4)CC3)C(=O)C12 (configuration not stated)
- Ki [2]: 0.575 µM
- Ki [3]: 0.294 µM

SMILES: CC1CC2(C)CC(=O)C1C1C(=O)N(CCCCN3CCN(c4ccc(F)cc4)CC3)C(=O)C12 (configuration not stated)
- Activity (Mus musculus [1]): Not Active
- Ki [2]: 0.102 µM
- Ki [3]: 0.521 µM
- Activity (Mus musculus [4]): inactive
- Activity (Mus musculus [5]): inactive

SMILES: COc1ccccc1N1CCN(CCCCN2C(=O)C3C4C(=O)CC(OC(C)=O)(CC4(C)C)C3C2=O)CC1 (configuration not stated)
- Ki [2]: 0.77 µM
- Ki [3]: 0.022 µM

SMILES: CC1CC2(C)CC(=O)C1C1C(=O)N(CCCCN3CCN(c4ccccc4)CC3)C(=O)C12 (configuration not stated)
- Activity (Mus musculus [1]): Not Active
- Ki [2]: 0.181 µM
- Ki [3]: 0.05 µM
- Activity (Mus musculus [4]): inactive
- Activity (Mus musculus [5]): inactive

SMILES: CC(=O)OC12C=C(C)C(C(C)C1)C1C(=O)N(CCCCN3CCN(c4ccccn4)CC3)C(=O)C12 (configuration not stated)
- Activity (Mus musculus [1]): Not Active
- Ki [2]: 0.965 µM
- Ki [3]: 0.097 µM
- Activity (Mus musculus [4]): inactive
- Activity (Mus musculus [5]): inactive

SMILES: CN(C)CCCN1c2ccccc2CCc2ccccc21 [IMIPRAMINE]
- Time (Mus musculus [11]): 69.5 s

SMILES: COc1ccccc1N1CCN(CCCN2C(=O)C3C4C(C)=CC(OC(C)=O)(CC4C)C3C2=O)CC1 (configuration not stated)
- Activity (Mus musculus [1]): Not Active
- Ki [2]: 1.02 µM
- Ki [3]: 0.035 µM
- Activity (Mus musculus [4]): inactive
- Activity (Mus musculus [5]): inactive

SMILES: CC(=O)OC12C=C(C)C(C(C)C1)C1C(=O)N(OCCCN3CCN(c4ccccc4F)CC3)C(=O)C12 (configuration not stated)
- Activity (Mus musculus [1]): Not Active
- Time (Mus musculus [6]): 56.8 s
- Ki [2]: 1.07 µM
- Time (Mus musculus [7]): 27.5 s
- Time (Mus musculus [8]): 18.4 s
- Ki [3]: 0.08 µM
- Time (Mus musculus [9]): 48.3 s
- Time (Mus musculus [10]): 114.3 s
- Activity (Mus musculus [4]): inactive
- Activity (Mus musculus [5]): inactive

SMILES: CC(=O)OC12C=C(C)C(C(C)C1)C1C(=O)N(OCCCN3CCN(c4ccccc4)CC3)C(=O)C12 (configuration not stated)
- Activity (Mus musculus [1]): Not Active
- Ki [2]: 0.375 µM
- Ki [3]: 0.115 µM
- Activity (Mus musculus [4]): inactive
- Activity (Mus musculus [5]): inactive

SMILES: CC1CC2(C)CC(=O)C1C1C(=O)N(CCCCN3CCN(c4ncccn4)CC3)C(=O)C12 (configuration not stated)
- Ki [2]: 3.38 µM
- Ki [3]: 1.52 µM

SMILES: COc1ccccc1N1CCN(CCCCN2C(=O)C3C4C(C)=CC(OC(C)=O)(CC4C)C3C2=O)CC1 (configuration not stated)
- Activity (Mus musculus [1]): Not Active
- Ki [2]: 0.737 µM
- Time (Mus musculus [7]): 71.7 s
- Ki [3]: 0.01 µM
- Time (Mus musculus [9]): 113.8 s
- Activity (Mus musculus [4]): inactive
- Ratio Ki [12]: 74
- Activity (Mus musculus [5]): inactive

SMILES: CC1CC2(C)CC(=O)C1C1C(=O)N(CCCCN3CCN(Cc4ccccc4)CC3)C(=O)C12 (configuration not stated)
- Ki [2]: 2.09 µM
- Ki [3]: 2.73 µM

SMILES: CC1CC2(C)CC(=O)C1C1C(=O)N(CCCN3CCN(c4ccccc4)CC3)C(=O)C12 (configuration not stated)
- Ki [2]: 0.292 µM
- Ki [3]: 0.344 µM
